Published values from different studies.
Compare with care: the assays were run in different laboratories. pEC50, pIC50: −log10 of the molar value.
Cell line: NCI-H1299
Read-out: cell growth or viability

Structure (SMILES)	technique	tested at	time	measurement	value
Cc1cc2c(cc1N1C(=O)c3cccc4c(CCCO)ccc(c34)C1=O)n(C)c(=O)n2C (racemic)	resazurin	–	–	GI50	> 10 µM
COc1ccccc1C#CCNCC(O)COc1cccc2[nH]c3ccccc3c12 (centres unmarked)	CCK-8	–	72 h	pIC50	< 4.00
CN1C[C@H](C(=O)N[C@]2(C)O[C@@]3(O)[C@@H]4CCCN4C(=O)[C@H](Cc4ccccc4)N3C2=O)C[C@@H]2c3cccc4[nH]cc(c34)C[C@H]21	MTT	–	72 h	pEC50	4.15
COc1ccc(-c2ccc(/C(C)=N/O)c(O)c2Cl)cc1C	MTT	30 µM	48 h	viability	76%
C=C(c1ccc(C(=O)O)cc1)c1cc2c(cc1C)C(C)(C)CCC2(C)C	MTT	–	72 h	pEC50	4.36
Cc1c(-c2cccc(C(F)(F)F)c2)sc2[nH]c(=O)n([C@H](C)c3cccc4ccccc34)c(=O)c12	–	10 µM	–	inhibition	> 80%
COc1cccc(-c2ccc(/C(C)=N/O)c(O)c2Cl)c1	MTT	30 µM	48 h	viability	90%
COc1ccccc1OCCN1CCOC(COc2cccc3[nH]c4ccccc4c23)C1 (centres unmarked)	CCK-8	–	72 h	pIC50	< 4.00
C/C(=N\O)c1ccc(-c2cccc(C#N)c2)c(Cl)c1O	MTT	30 µM	48 h	viability	82%
CCCc1ccc(OCC(O)CNC/C=C/c2ccccc2OC)cc1 (centres unmarked)	CCK-8	–	72 h	pIC50	4.94
COc1cc2c(Nc3ccc(NC(=O)c4ccccc4)cc3)ncnc2cc1OCCCN1CCOCC1	MTS	–	72 h	pIC50	6.15
